Active and inactive are the calls of the source.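 The calls were made as follows: active = current rise at least 3 SD above the untreated control mean in each of two repeat wells; inactive = the rest.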

In PubChem BioAssay one finds outcome and current potentiation data, which are given here for 40 compounds.

In the assay the target is Potassium voltage-gated channel subfamily KQT member 1 (Homo sapiens) (UniProt P51787). In words: KCNQ1 activators by electrophysiology – IonWorks patch clamp, KCNQ1-CHO cells, orthogonal assay for KCNQ1 potentiator project, confirmation (AID 493184).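 As to current potentiation: percent change of the same well's current before compound addition so 0% = no change.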 Conditions: automated patch clamp current, at 10 µM; active compounds read high. Put shortly: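 Read-out: Percent current increase versus pre-compound level | Assay system: CHO cells carrying KCNQ1 | Measured by: Automated perforated-patch electrophysiology | Medium: External bath solution at pH 7.4 | Dosing: One dose, 10 µM final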
Sequence of Potassium voltage-gated channel subfamily KQT member 1 (Homo sapiens) (P51787 whole entry, looked up): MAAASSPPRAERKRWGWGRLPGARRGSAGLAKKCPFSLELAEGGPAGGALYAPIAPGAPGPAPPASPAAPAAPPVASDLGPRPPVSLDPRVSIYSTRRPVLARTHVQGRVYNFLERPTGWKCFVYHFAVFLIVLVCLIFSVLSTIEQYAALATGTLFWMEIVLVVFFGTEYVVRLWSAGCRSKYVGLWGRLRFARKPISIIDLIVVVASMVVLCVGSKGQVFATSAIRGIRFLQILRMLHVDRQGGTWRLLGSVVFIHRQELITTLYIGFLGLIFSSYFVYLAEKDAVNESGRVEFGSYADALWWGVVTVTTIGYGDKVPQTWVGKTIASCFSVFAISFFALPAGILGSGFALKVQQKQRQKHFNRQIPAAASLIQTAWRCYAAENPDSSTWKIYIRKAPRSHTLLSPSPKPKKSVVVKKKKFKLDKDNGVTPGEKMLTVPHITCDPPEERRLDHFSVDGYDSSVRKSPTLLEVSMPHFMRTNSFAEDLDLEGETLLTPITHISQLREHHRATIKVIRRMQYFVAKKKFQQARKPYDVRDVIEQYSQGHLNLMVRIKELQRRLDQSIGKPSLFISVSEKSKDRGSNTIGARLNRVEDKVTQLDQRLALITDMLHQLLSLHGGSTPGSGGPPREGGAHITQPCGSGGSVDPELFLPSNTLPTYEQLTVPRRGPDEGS
Background: The patch-clamp technique gives a direct electrical read-out from membranes.
As for `COC(=O)C1=C(C(=O)OC)[C@@H]2N(C)c3ccccc3[C@@]23C[C@@H](C(=O)OC)N(C(=O)c2ccc(Br)cc2)C3=N1`, the result was inactive.

Regarding `O=c1[nH]cc(-c2ccccc2)c(=O)[nH]1`, the result was inactive.

Regarding `COC(=O)C1SCC2C(=O)N(Cc3ccc(F)cc3)CC(=O)N21` (stereo not given), the outcome was inactive. Regarding `CCN(CC)C(=S)NC(=O)c1ccc(OC)c(Br)c1`, the result was inactive.

As for `CCC1CCCCN1C(=S)NC(=O)c1cccc([N+](=O)[O-])c1` (stereo not given), the result was inactive. For `CC(C)N(C(=O)CSc1ncnc2sc(-c3ccccc3)cc12)C(C)C`, the result was inactive. For `COC(=O)c1sc(-c2ccc(C(C)(C)C)cc2)cc1NC(=O)/C=C/C(=O)O`, the current potentiation was 20.6% (active). `O=C(Cn1c(=O)c2c(ncn2Cc2ccccc2)n(Cc2ccccc2)c1=O)N1CCc2ccccc21`: the result was inactive.

`Cc1ccnc(NS(=O)(=O)c2ccc(NC(=O)C34CC5CC(CC(C5)C3)C4)cc2)n1`: the result was inactive. Turning to `O=C(NNc1nc2c(F)cc(F)cc2s1)c1ccccc1`, the result was inactive. With `COc1ccc(OC)c(/C=C2\SC(=S)N(NS(=O)(=O)c3ccc(C)cc3)C2=O)c1`, the current potentiation was 47.4% (active).

For the compound `Cc1ccc(-c2csc(NC(=S)NC(=O)c3ccco3)n2)cc1`, the result was inactive. Same read-out and setting: the same measure for `Fc1cccc(/C=N/Nc2ccc3ccccc3n2)c1`: “inactive”; for `COCCNC(=O)CN(C)S(=O)(=O)c1ccc(Br)cc1`: “inactive”; for `O=C(CCN1CCCCCC1)Nc1ccc(F)cc1`: “inactive”. As for `CCC/C=N/NC(=O)c1[nH]c2c([N+](=O)[O-])cccc2c1C`, the outcome was inactive. On to `Cc1ccccc1-c1nc(Cc2ccc(Cl)cc2)no1`, for which the outcome was inactive. Turning to `O=C(NC(=S)N1CCCc2ccccc21)c1ccc([N+](=O)[O-])cc1`, the result was inactive. On to `CC(CCc1ccccc1)NC(=S)NC(=O)c1ccco1` (stereo not given), for which the outcome was inactive. On the same count and under the same terms, the result for `O=C(O)CCC(=O)Nc1ccc(S(=O)(=O)c2ccc(NC(=O)CCC(=O)O)cc2)cc1` reads “inactive”; that for `CCOc1ccccc1NC(=O)C(=O)CC(=O)c1cccc(OC)c1`, “inactive”; that for `COc1ccc(NC2=NC3(CCCCC3)N=C(N)N2)cc1`, “inactive”. With `CCOc1ccc(C(=O)C(CCC(CN(C)C)C(=O)c2ccc(OCC)cc2)CN(C)C)cc1` (stereo not given), the outcome was inactive. Regarding `CC(C)C(NC(=O)Nc1ccccc1)C(=O)Nc1cccc(S(=O)(=O)N(C)C)c1` (stereo not given), the result was inactive.

For `CC(C)Cn1c(=O)c(C(=O)N/N=C/c2cccc(F)c2)c(O)c2ccccc21`, the outcome was inactive. Consider `O=C(NCc1ccco1)C1CC(c2ccc(Cl)cc2)=NO1` (stereo not given), for which the outcome was inactive. The same measure, in the same setting: the result for `CC(C)c1ccc(NC(=O)C2CC(=O)N=C(N)S2)cc1` (stereo not given) reads “inactive”; that for `CCCS(=O)(=O)c1c(S(=O)(=O)CCC)c2ccc(C(N)=O)cn2c1C(=O)c1ccccc1`, “inactive”.

On to `O=C(CN(Cc1ccccc1Cl)C(=O)c1csnn1)NC1CCCC1`, for which the result was inactive. `CC(C)(C)c1ccc(C(=O)NC(=S)Nc2nc3c(s2)CCCC3)cc1`: the outcome was inactive. For the compound `Cc1cccc(-n2c(C)cc(/C=N/NC(N)=S)c2C)c1`, the outcome was inactive.

Regarding `CCOC(=O)C1=NN(C(=O)c2ccc(OC)cc2)C(O)(c2ccc(Cl)cc2)C1` (stereo not given), the outcome was inactive. Turning to `Cc1ccc(C)c(NS(=O)(=O)c2cc(C(=O)NCc3ccccn3)ccc2Cl)c1`, the result was inactive.

With `Cc1ccc(C(=O)Nc2nnn(C)n2)cc1`, the result was inactive. Turning to `O=C(CCOc1ccccc1)Nc1ccnn1C1CCN(Cc2ccc(CO)o2)CC1`, the outcome was inactive. As to `NS(=O)(=O)c1ccc(CCNC(=O)COC(=O)c2cc([N+](=O)[O-])ccc2N2CCOCC2)cc1`, the outcome was inactive. For the compound `Cc1ccc(C(=O)N2CCNC(=O)C2CC(=O)Nc2ccc(F)cc2)cc1C` (stereo not given), the outcome was inactive. Consider `O=C(NNc1ncc(C(F)(F)F)cc1Cl)c1c(Cl)cccc1Cl`, for which the result was inactive. As to `Cc1cc2n(n1)SC(Nc1ccc(F)c(Cl)c1)N2` (stereo not given), the result was inactive. For `COC(=O)c1c(NC(=O)c2ccccc2)sc(C(=O)c2ccccc2)c1C`, the outcome was inactive.
